# Laboratory results taken from ChEMBL document CHEMBL4808187, “Antiarrhythmic Hit to Lead Refinement in a Dish Using Patient-Derived iPSC Cardiomyocytes” (J Med Chem, 2021).
# Calls of active or inactive are those of the source. The calls are words filed in the database; no cut-off is given here.
# System: iPSC-CM
# Assay: Antiarrhythmic activity in patient-derived hiPSC-CMs carrying LQT3 mutation assessed as cessation dose for cell beating
# Assay type: functional
# Details: Homo sapiens
row,SMILES,Activity
1,Cc1cccc(C)c1OCC(C)N (stereo not drawn) [MEXILETINE],inactive

# System: not listed separately
# Assay: Antiarrhythmic activity in patient-derived hiPSC-CMs carrying LQT3 mutation assessed as shortening of action potential duration
# Assay type: functional, Homo sapiens
# Details: ipsc-cm; read-out: EC50
row,SMILES,EC50
1,Cc1cccc(C)c1OCC(C)N (stereo not drawn) [MEXILETINE],1800 nM

# System: not listed separately
# Assay: Antiarrhythmic activity in patient-derived hiPSC-CMs carrying LQT3 mutation assessed as shortening dose of action potential
# Assay type: functional, Homo sapiens, iPSC-CM
# Details: not given
row,SMILES,Activity
1,Cc1cccc(C)c1OCC(C)N (stereo not drawn) [MEXILETINE],22 µM

# System: not listed separately
# Assay: Antiarrhythmic activity in hiPSC-CMs assessed as cessation dose of cell beating
# Details: human, ipsc-cm
row,SMILES,Activity
1,Cc1cccc(C)c1OCC(C)N (stereo not drawn) [MEXILETINE],Not Active

# System: not listed separately
# Assay: Antiarrhythmic activity in hiPSC-CMs assessed as dose for induction of early after depolarizations
# Details: human, ipsc-cm
row,SMILES,Activity
1,Cc1cccc(C)c1OCC(C)N (stereo not drawn) [MEXILETINE],200 µM

# System: not listed separately
# Assay: Antiarrhythmic activity in hiPSC-CMs assessed as prolongation of action potential
# Parameters: species or system Homo sapiens, iPSC-CM
# Details: Homo sapiens, iPSC-CM; read-out: EC50
row,SMILES,EC50
1,Cc1cccc(C)c1OCC(C)N (stereo not drawn) [MEXILETINE],20.4 µM

# System: not listed separately
# Assay: Inhibition of potassium channel (unknown origin) expressed in CHO cells assessed as reduction in potassium current by automated patch clamp method
# Assay type: cell-based
# Details: not given
row,SMILES,IC50
1,Cc1cccc(C)c1OCC(C)N (stereo not drawn) [MEXILETINE],53.7 µM

# System: not listed separately
# Assay: Metabolic stability in human liver S9 fraction assessed as compound remaining at 50 uM after 1 hr by HPLC method
# Assay type: ADME, subcellular
# Details: read-out: Stabilty
# Outline: (§1)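 Human liver microsomes (0.4–0.5 mg protein) or S-9 (1 mg) with 50 μM compound in 50 mM potassium phosphate pH 7.4 plus NADPH-generating system, 37 °C shaking for 0, 7, 15, 30, 60 min; stopped with cold acetonitrile; HPLC C18, isocratic water/acetonitrile with 0.05% TFA, UV 275.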
row,SMILES,"remaining at 1 h, 50 µM"
1,Cc1cc(C)cc(OC[C@@H](N)c2ccccc2)c1.Cl,> 95%
2,Cl.N[C@@H](COc1ccccc1C(F)(F)F)c1ccccc1,> 95%
3,Cl.N[C@H](COc1ccccc1C(F)(F)F)c1ccccc1,> 95%

# System: not listed separately
# Assay: Metabolic stability in human liver S9 fraction assessed as half life at 50 uM measured upto 60 mins by HPLC method
# Assay type: ADME, subcellular
# Details: not given
# Outline: as §1
row,SMILES,half-life at 50 µM
1,Cc1ccccc1OC[C@H](N)c1ccccc1.Cl,408 min
2,Cc1cc(C)cc(OC[C@H](N)c2ccccc2)c1.Cl,1020 min

# System: not listed separately
# Assay: Metabolic stability in human liver microsomes assessed as compound remaining at 50 uM after 1 hr by HPLC method
# Assay type: ADME, Microsome
# Details: read-out: Stabilty
# Outline: as §1
row,SMILES,"remaining at 1 h, 50 µM"
1,Cc1cc(C)cc(OC[C@@H](N)c2ccccc2)c1.Cl,> 95%
2,Cl.N[C@@H](COc1ccccc1C(F)(F)F)c1ccccc1,> 95%
3,Cl.N[C@H](COc1ccccc1C(F)(F)F)c1ccccc1,> 95%

# System: not listed separately
# Assay: Metabolic stability in human liver microsomes assessed as half life at 50 uM measured upto 60 mins by HPLC method
# Assay type: ADME, Microsome
# Details: not given
# Outline: as §1
row,SMILES,half-life at 50 µM
1,Cc1ccccc1OC[C@H](N)c1ccccc1.Cl,365 min
2,Cc1cc(C)cc(OC[C@H](N)c2ccccc2)c1.Cl,406 min

# System: not listed separately
# Assay: Tmax in Sprague-Dawley rat at 5 mg/kg, iv measured upto 25 hrs by LCMS analysis
# Assay type: ADME, organism-based
# Details: in vivo
row,SMILES,Tmax
1,Cc1cccc(C)c1OCC(C)N (stereo not drawn) [MEXILETINE],10.2 min
2,Cl.N[C@@H](COc1ccccc1C(F)(F)F)c1ccccc1,10.8 min
3,Cl.N[C@H](COc1ccccc1C(F)(F)F)c1ccccc1,10.2 min

# System: not listed separately
# Assay: Tmax in Sprague-Dawley rat at 25 mg/kg, po measured upto 25 hrs by LCMS analysis
# Assay type: ADME, organism-based
# Details: in vivo
row,SMILES,Tmax
1,Cc1cccc(C)c1OCC(C)N (stereo not drawn) [MEXILETINE],1 h
2,Cl.N[C@@H](COc1ccccc1C(F)(F)F)c1ccccc1,1.5 h
3,Cl.N[C@H](COc1ccccc1C(F)(F)F)c1ccccc1,1.5 h

# System: not listed separately
# Assay: Cmax in Sprague-Dawley rat at 5 mg/kg, iv measured upto 25 hrs by LCMS analysis
# Assay type: ADME, organism-based
# Parameters: route intravenous, dose 5 mg/kg, time <=25
# Details: in vivo
row,SMILES,Cmax
1,Cc1cccc(C)c1OCC(C)N (stereo not drawn) [MEXILETINE],289 ng/mL
2,Cl.N[C@@H](COc1ccccc1C(F)(F)F)c1ccccc1,249 ng/mL
3,Cl.N[C@H](COc1ccccc1C(F)(F)F)c1ccccc1,219 ng/mL

# System: not listed separately
# Assay: Cmax in Sprague-Dawley rat at 25 mg/kg, po measured upto 25 hrs by LCMS analysis
# Assay type: ADME, organism-based
# Parameters: route oral, dose 25 mg/kg, time <=25
# Details: in vivo
row,SMILES,Cmax
1,Cc1cccc(C)c1OCC(C)N (stereo not drawn) [MEXILETINE],167 ng/mL
2,Cl.N[C@@H](COc1ccccc1C(F)(F)F)c1ccccc1,258 ng/mL
3,Cl.N[C@H](COc1ccccc1C(F)(F)F)c1ccccc1,226 ng/mL

# System: not listed separately
# Assay: AUC in Sprague-Dawley rat at 5 mg/kg, iv measured upto 25 hrs by LCMS analysis
# Assay type: ADME, organism-based
# Parameters: route intravenous, dose 5 mg/kg, time <=25
# Details: in vivo
row,SMILES,AUC
1,Cc1cccc(C)c1OCC(C)N (stereo not drawn) [MEXILETINE],447 ng·h/mL
2,Cl.N[C@@H](COc1ccccc1C(F)(F)F)c1ccccc1,280 ng·h/mL
3,Cl.N[C@H](COc1ccccc1C(F)(F)F)c1ccccc1,407 ng·h/mL

# System: not listed separately
# Assay: AUC in Sprague-Dawley rat at 25 mg/kg, po measured upto 25 hrs by LCMS analysis
# Assay type: ADME, organism-based
# Parameters: route oral, dose 25 mg/kg, time <=25
# Details: in vivo
row,SMILES,AUC
1,Cc1cccc(C)c1OCC(C)N (stereo not drawn) [MEXILETINE],839 ng·h/mL
2,Cl.N[C@@H](COc1ccccc1C(F)(F)F)c1ccccc1,1556 ng·h/mL
3,Cl.N[C@H](COc1ccccc1C(F)(F)F)c1ccccc1,1008 ng·h/mL

# System: not listed separately
# Assay: Half life in Sprague-Dawley rat at 5 mg/kg, iv measured upto 25 hrs by LCMS analysis
# Assay type: ADME, organism-based
# Details: in vivo
row,SMILES,t1/2
1,Cc1cccc(C)c1OCC(C)N (stereo not drawn) [MEXILETINE],10.6 h
2,Cl.N[C@@H](COc1ccccc1C(F)(F)F)c1ccccc1,1.2 h
3,Cl.N[C@H](COc1ccccc1C(F)(F)F)c1ccccc1,3.8 h

# System: not listed separately
# Assay: Half life in Sprague-Dawley rat at 25 mg/kg, po measured upto 25 hrs by LCMS analysis
# Assay type: ADME, organism-based
# Details: in vivo
row,SMILES,t1/2
1,Cc1cccc(C)c1OCC(C)N (stereo not drawn) [MEXILETINE],11 h
2,Cl.N[C@@H](COc1ccccc1C(F)(F)F)c1ccccc1,5.3 h
3,Cl.N[C@H](COc1ccccc1C(F)(F)F)c1ccccc1,6.5 h

# System: not listed separately
# Assay: Oral bioavailability in Sprague-Dawley rat at 25 mg/kg measured upto 25 hrs by LCMS analysis
# Assay type: ADME, organism-based
# Details: in vivo
row,SMILES,bioavailability
1,Cc1cccc(C)c1OCC(C)N (stereo not drawn) [MEXILETINE],37%
2,Cl.N[C@@H](COc1ccccc1C(F)(F)F)c1ccccc1,100%
3,Cl.N[C@H](COc1ccccc1C(F)(F)F)c1ccccc1,42%

# Target: Cytochrome P450 3A4 (Homo sapiens, UniProt P08684)
# Sequence (P08684 whole entry): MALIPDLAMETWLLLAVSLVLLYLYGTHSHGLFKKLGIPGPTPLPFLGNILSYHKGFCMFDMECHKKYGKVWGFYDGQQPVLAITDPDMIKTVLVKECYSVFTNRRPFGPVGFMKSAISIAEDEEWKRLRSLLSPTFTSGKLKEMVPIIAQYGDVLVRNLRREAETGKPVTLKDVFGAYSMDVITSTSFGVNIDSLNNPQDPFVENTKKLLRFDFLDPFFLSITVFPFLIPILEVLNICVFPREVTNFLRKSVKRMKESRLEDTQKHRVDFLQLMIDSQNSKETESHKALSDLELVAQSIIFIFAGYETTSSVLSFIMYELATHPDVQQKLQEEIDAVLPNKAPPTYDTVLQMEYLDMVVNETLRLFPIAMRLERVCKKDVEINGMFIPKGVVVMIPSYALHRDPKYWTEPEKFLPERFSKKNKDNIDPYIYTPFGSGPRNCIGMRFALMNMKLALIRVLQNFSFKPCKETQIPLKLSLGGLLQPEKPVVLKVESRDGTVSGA
# Assay: Drug metabolism assessed as human CYP3A4-mediated metabolism per ug protein
# Assay type: ADME
# Details: recombinant enzyme
row,SMILES,Drug metabolism
1,Cc1cccc(C)c1OCC(C)N (stereo not drawn) [MEXILETINE],46.2 pmol/min

# Target: Cytochrome P450 3A5 (Homo sapiens, UniProt P20815)
# Sequence (P20815 whole entry): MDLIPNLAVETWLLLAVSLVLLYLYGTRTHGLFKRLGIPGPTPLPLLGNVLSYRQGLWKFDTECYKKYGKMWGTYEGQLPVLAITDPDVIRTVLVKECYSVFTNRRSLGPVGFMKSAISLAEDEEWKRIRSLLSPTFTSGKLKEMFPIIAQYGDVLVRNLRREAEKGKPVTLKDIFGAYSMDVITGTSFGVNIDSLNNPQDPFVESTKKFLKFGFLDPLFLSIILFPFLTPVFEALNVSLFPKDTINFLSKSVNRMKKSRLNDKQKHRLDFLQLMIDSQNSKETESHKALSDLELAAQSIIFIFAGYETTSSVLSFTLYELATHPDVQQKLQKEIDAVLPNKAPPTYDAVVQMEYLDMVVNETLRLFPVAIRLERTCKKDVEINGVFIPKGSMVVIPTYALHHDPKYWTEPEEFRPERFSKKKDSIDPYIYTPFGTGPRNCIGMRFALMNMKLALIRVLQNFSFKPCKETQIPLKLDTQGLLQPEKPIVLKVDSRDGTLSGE
# Assay: Drug metabolism assessed as human CYP3A5-mediated metabolism per ug protein
# Assay type: ADME
# Details: recombinant enzyme
row,SMILES,Drug metabolism
1,Cc1cccc(C)c1OCC(C)N (stereo not drawn) [MEXILETINE],48.8 pmol/min

# Target: Cytochrome P450 2D6 (Homo sapiens, UniProt P10635)
# Sequence (P10635 whole entry): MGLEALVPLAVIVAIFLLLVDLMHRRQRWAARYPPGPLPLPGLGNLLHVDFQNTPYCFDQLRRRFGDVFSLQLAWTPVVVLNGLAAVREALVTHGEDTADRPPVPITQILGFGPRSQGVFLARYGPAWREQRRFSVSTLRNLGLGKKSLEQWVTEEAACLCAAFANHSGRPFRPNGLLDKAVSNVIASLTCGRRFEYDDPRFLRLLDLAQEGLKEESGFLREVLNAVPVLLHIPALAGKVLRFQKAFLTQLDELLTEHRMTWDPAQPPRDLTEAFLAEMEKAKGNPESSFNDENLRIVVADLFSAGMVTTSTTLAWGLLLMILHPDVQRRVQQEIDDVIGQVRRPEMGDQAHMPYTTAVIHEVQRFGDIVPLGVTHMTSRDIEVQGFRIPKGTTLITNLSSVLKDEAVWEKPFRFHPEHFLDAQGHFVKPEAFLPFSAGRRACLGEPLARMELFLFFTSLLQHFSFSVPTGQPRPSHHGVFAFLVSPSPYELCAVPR
# Assay: Drug metabolism assessed as human CYP2D6-mediated metabolism per ug protein
# Assay type: ADME
# Details: recombinant enzyme
row,SMILES,Drug metabolism
1,Cc1cccc(C)c1OCC(C)N (stereo not drawn) [MEXILETINE],6 pmol/min

# System: not listed separately
# Assay: Toxicity in ip dosed BALB/c mouse assessed as lethal dose
# Assay type: organism-based
# Details: in vivo
row,SMILES,LD50
1,Cc1cc(C)cc(OC[C@@H](N)c2ccccc2)c1.Cl,> 200 mg/kg
2,Cl.N[C@@H](COc1ccccc1C(F)(F)F)c1ccccc1,> 200 mg/kg
3,Cc1cc(C)cc(OC[C@H](N)c2ccccc2)c1.Cl,> 200 mg/kg
4,Cl.N[C@H](COc1ccccc1C(F)(F)F)c1ccccc1,> 200 mg/kg

# System: not listed separately
# Assay: Toxicity in BALB/c mouse assessed as behavioral effects at 100 mg/kg, ip monitored for 30 mins
# Assay type: organism-based
# Details: in vivo, 0.5 h
# Outline: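 Adult male BALB/c mice, four per compound, 100 mg/kg i.p.; behaviour (lethargy, immobilization, seizures, shaking) observed for 30 min; lethality recorded at 24 h.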
row,SMILES,Activity
1,Cl.N[C@@H](COc1ccccc1C(F)(F)F)c1ccccc1,Non-Toxic
2,Cc1cc(C)cc(OC[C@H](N)c2ccccc2)c1.Cl,Non-Toxic

# System: not listed separately
# Assay: Toxicity in BALB/c mouse assessed as lethargy at 100 mg/kg, ip monitored for 30 mins
# Assay type: organism-based
# Details: in vivo, 0.5 h
row,SMILES,Activity
1,Cc1cc(C)cc(OC[C@@H](N)c2ccccc2)c1.Cl,Toxic
2,Cl.N[C@H](COc1ccccc1C(F)(F)F)c1ccccc1,Toxic

# System: not listed separately
# Assay: Toxicity in BALB/c mouse assessed as central nervous system effects at 100 mg/kg, ip
# Assay type: organism-based
# Details: in vivo
row,SMILES,Activity
1,Cc1cc(C)cc(OC[C@@H](N)c2ccccc2)c1.Cl,Toxic
2,Cl.N[C@H](COc1ccccc1C(F)(F)F)c1ccccc1,Toxic

# System: Heart
# Assay: Antiarrhythmic activity in H2O2-perfused Sprague-Dawley rat heart assessed as resolution of arrhythmias to normal sinus rhythm at 10 uM after 30 to 40 mins
# Assay type: functional, tissue-based
# Details: time 30-40 min
# Outline: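 Perfused ex vivo hearts from aged rats; continuous perfusion of H2O2 (0.1 mM) induces EADs and ectopic beats progressing to VT/VF; test compound perfused at 10 μM with H2O2 still present; rhythm followed for conversion to sinus rhythm.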
row,SMILES,Activity
1,Cl.N[C@@H](COc1ccccc1C(F)(F)F)c1ccccc1,Active
